Columns and labels:
[1] = Competitive inhibition of purified Escherichia coli thymidylate synthetase using t5-[3H]-2'-deoxyuridine 5'-phosphate as substrate after 7 mins by double reciprocal plot method
In short: (§1)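 Thymidylate synthetase was purified from E. coli, calf thymus or Ehrlich ascites tumor cells. Inhibition constants came from double-reciprocal plots of velocity against substrate concentration. Each plot used five substrate concentrations and at least two inhibitor concentrations.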

Thymidylate synthase [2] = biological target: Thymidylate synthase (Mus musculus, UniProt P07607); assay: Competitive inhibition of purified mouse Ehrlich ascites tumor cell thymidylate synthetase using 5-[3H]-2'-deoxyuridine 5'-phosphate as substrate after 7 mins by double reciprocal plot method; in short: as §1
Thymidylate synthase (Mus musculus, UniProt P07607), sequence (P07607 whole entry): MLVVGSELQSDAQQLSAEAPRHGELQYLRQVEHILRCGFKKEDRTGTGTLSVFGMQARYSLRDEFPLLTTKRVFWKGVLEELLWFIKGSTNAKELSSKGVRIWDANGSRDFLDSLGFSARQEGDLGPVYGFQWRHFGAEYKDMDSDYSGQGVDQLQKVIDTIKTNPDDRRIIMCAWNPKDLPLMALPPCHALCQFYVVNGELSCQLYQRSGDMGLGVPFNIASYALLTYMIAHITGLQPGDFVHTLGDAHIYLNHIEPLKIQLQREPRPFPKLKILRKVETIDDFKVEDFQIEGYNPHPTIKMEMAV

Thymidylate synthase [3] = biological target: T1, Thymidylate synthase (Bos taurus, UniProt Q2TA32); assay: Noncompetitive inhibition of purified calf thymus thymidylate synthetase using 5-[3H]-2'-deoxyuridine 5'-phosphate as substrate after 7 mins by double reciprocal plot method; in short: as §1
T1 sequence (Q2TA32 whole entry): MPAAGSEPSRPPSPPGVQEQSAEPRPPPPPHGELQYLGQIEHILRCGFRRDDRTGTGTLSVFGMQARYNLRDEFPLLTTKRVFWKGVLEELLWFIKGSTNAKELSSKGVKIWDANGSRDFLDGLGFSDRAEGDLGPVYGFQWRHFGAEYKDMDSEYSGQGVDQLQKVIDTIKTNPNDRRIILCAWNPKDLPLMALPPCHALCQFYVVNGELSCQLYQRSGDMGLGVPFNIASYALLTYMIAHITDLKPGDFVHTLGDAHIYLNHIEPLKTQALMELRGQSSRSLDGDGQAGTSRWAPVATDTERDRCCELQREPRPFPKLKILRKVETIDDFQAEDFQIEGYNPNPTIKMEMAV

Thymidylate synthase [4] = biological target: T1, Thymidylate synthase; assay: Competitive inhibition of purified calf thymus thymidylate synthetase using 5-[3H]-2'-deoxyuridine 5'-phosphate as substrate after 7 mins by double reciprocal plot method; in short: as §1
[5] = Ratio of Ki for purified mouse Ehrlich ascites tumor cell thymidylate synthetase to Ki for purified calf thymus thymidylate synthetase

Row | Ki (Thymidylate synthase [2]) [µM] | Ki (Thymidylate synthase [3]) [µM] | Ki (Thymidylate synthase [4]) [µM] | Ratio Ki [5] | SMILES | Ki [1] [µM]
1 | 27 | 43 | – | – | O=c1[nH]c(=O)n([C@H]2C[C@H](O)[C@@H](COP(=O)(O)O)O2)cc1CN1CCCC1 | 56
2 | 73 | – | 110 | – | CN(C)Cc1cn([C@H]2C[C@H](O)[C@@H](COP(=O)(O)O)O2)c(=O)[nH]c1=O | 90
3 | 6.5 | – | 8 | – | O=c1ccn([C@H]2C[C@H](O)[C@@H](COP(=O)(O)O)O2)c(=O)[nH]1 [DEOXYURIDINE MONOPHOSPHATE] | 7.6
4 | 14 | – | 3.1 | 4 | CN(C)CCNCc1cn([C@H]2C[C@H](O)[C@@H](COP(=O)(O)O)O2)c(=O)[nH]c1=O | 6

From ChEMBL document CHEMBL3244410, “Thymidylate synthetase inhibitors. Synthesis of N-substituted 5-aminomethyl-2'-deoxyuridine 5'-phosphates” (J Med Chem, 1977)
